The record followed here is ChEMBL document CHEMBL2040743, “Pipestelides A-C: cyclodepsipeptides from the Pacific marine sponge Pipestela candelabra” (J Nat Prod, 2012).

Assay [1] concerns KB. In words: Inhibition of cell proliferation of human KB cells at 10 uM after 72 hrs by CellTiter assay. Format: functional. A digest of the protocol:
(§1)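 KB cells from NCI grown in D-MEM with 10% fetal calf serum and antibiotics under 5% CO2. 600 cells/well, compound in DMSO added 24 h after seeding (1% DMSO final), exposure 72 h. MTS reagent for 3 h at 37 °C, A490. % inhibition = (1 − OD treated/OD DMSO control) × 100, mean ± SE of triplicates.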

For assay [2], the system named is KB. In words: Growth inhibition of human KB cells after 72 hrs by CellTiter 96 assay. Format: functional, cell-based. The essentials:
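NCI KB cells in D-MEM with 10% fetal calf serum and antibiotics, 5% CO2. 600 cells/well, dosed 24 h after plating from DMSO stocks, 1% DMSO final. Tested from 5 nM to 100 μM for 72 h, then 3 h at 37 °C with MTS reagent and A490 read. IC50 taken from separate duplicate experiments, values given individually.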

Assay [3] has as its system KB. In words: Inhibition of cell proliferation of human KB cells at 1 uM after 72 hrs by CellTiter 96 assay. Format: functional. The essentials:
as §1

The term inhibition denotes the change of the read-out against control, counted positive when it falls. A lower inhibition goes with little suppression. The IC50 is the concentration that gives 50% inhibition. A higher IC50 goes with a need for much substance. For the compound `CC[C@H]1NC(=O)[C@@H](C)C/C(C)=C/[C@H](C)C[C@H](C)OC(=O)C[C@H](c2ccc(O)cc2)NC(=O)[C@@H](Cc2c(Br)[nH]c3ccccc23)N(C)C1=O` [JASPAMIDE D], the inhibition at 10 µM in the assay with KB [1] came out at 100%. The IC50 in the assay with KB [2] amounted to 0.0044 µM. Also, the inhibition at 1 µM in the assay with KB [3] was 100%.

`C/C1=C\[C@H](C)C[C@H](C)OC(=O)C[C@H](c2ccc(O)cc2)NC(=O)[C@@H](Cc2c(Br)[nH]c3ccccc23)N(C)C(=O)[C@H](CO)NC(=O)[C@@H](C)C1` [JASPAMIDE E] returned an inhibition at 10 µM in the assay on KB [1] of 100%. This compound also came in with an IC50 with KB [2] of 0.121 µM. In the assay on KB [3], this compound registered an inhibition at 1 µM of 100%.

On to `C/C1=C\[C@H](C)C[C@H](C)OC(=O)C[C@H](c2ccc(O)cc2)NC(=O)[C@@H](Cc2c(Br)[nH]c3ccccc23)N(C)C(=O)[C@H](C)NC(=O)[C@@H](C)C1O` (stereo partly drawn) [JASPAMIDE K], for which at 10 µM the inhibition with KB [1] was 100%. The same compound registered an IC50 in the assay on KB [2] of 3.35 µM. In the assay with KB [3], this compound came in with an inhibition at 1 µM of 100%.

On to `C[C@@H]1NC(=O)[C@@H](C)C/C(CO)=C/[C@H](C)C[C@H](C)OC(=O)C[C@H](c2ccc(O)cc2)NC(=O)[C@@H](Cc2c(Br)[nH]c3ccccc23)N(C)C1=O` [JASPAMIDE L], for which, in the assay on KB [1], 10 µM produced 99% inhibition. Besides, in the assay on KB [2], inhibition was half-maximal at 0.214 µM (IC50). The compound further had an inhibition at 1 µM in the assay on KB [3] of 100%.

Consider `C/C1=C\[C@H](C)C[C@H](C)OC(=O)C[C@H](c2ccc(O)cc2)NC(=O)[C@@H](Cc2c(Br)[nH]c3ccccc23)N(C)C(=O)[C@H](C)NC(=O)[C@@H](C)C1` [JASPAMIDE], for which the inhibition at 10 µM in the assay on KB [1] is 100%. Further, the IC50 with KB [2] stood at 0.013 µM. The inhibition at 1 µM in the assay on KB [3] amounted to 99%.

Regarding `C=C1C[C@H](C)C(=O)N[C@@H](C)C(=O)N(C)[C@H](Cc2c(Br)[nH]c3ccccc23)C(=O)N[C@@H](c2ccc(O)cc2)CC(=O)O[C@@H](C)C[C@@H](C)C1=O` [JASPLAKINOLIDE B], at 10 µM the inhibition in the assay on KB [1] was 99%. In the assay on KB [2], this compound came in with an IC50 of 0.029 µM. Further, in the assay on KB [3], the inhibition at 1 µM stood at 99%.

In the assay on KB [1], `C=C1C[C@H](C)C(=O)N[C@@H](C)C(=O)N(C)[C@H](Cc2c(Br)[nH]c3ccccc23)C(=O)N[C@@H](c2ccc(O)cc2)CC(=O)O[C@@H](C)C[C@@H](C)[C@H]1O` [JASPLAKINOLIDE CA] came in with an inhibition at 10 µM of 80%. The compound also gave an inhibition at 1 µM in the assay on KB [3] of 0%.

In the assay with KB [1], `C=C1C[C@H](C)C(=O)N[C@@H](C)C(=O)N(C)[C@H](Cc2c(Br)[nH]c3ccccc23)C(=O)N[C@@H](c2ccc(O)cc2)CC(=O)O[C@@H](C)C[C@@H](C)[C@@H]1O` [JASPLAKINOLIDE CB] gave an inhibition at 10 µM of 100%. Moreover, in the assay with KB [3], the inhibition at 1 µM was found to be 75%.

In the case of `C/C(=C\[C@H](C)C[C@H](C)O)C[C@H](C)C(=O)N[C@@H](C)C(=O)N(C)[C@H](Cc1c(Br)[nH]c2ccccc12)C(=O)N[C@H](CC(=O)O)c1ccc(O)cc1` [JASPLAKINOLIDE Z1], testing at 10 µM in the assay on KB [1] gave an inhibition of 30%.

`C/C1=C\[C@H](C)C[C@H](C)OC(=O)C[C@H](c2ccc(O)c(Br)c2)NC(=O)[C@@H](Cc2c(Br)[nH]c3ccccc23)N(C)C(=O)[C@H](C)NC(=O)[C@@H](C)C1` [PIPESTELIDE A] registered an inhibition at 10 µM in the assay on KB [1] of 100%. The compound further returned an IC50 with KB [2] of 0.1 µM. The compound also came in with an inhibition at 1 µM with KB [3] of 100%.

As to `C/C1=C/[C@H](C)C(=O)N[C@@H](C)C(=O)N(C)[C@H](Cc2c(Br)[nH]c3ccccc23)C(=O)N[C@@H](c2ccc(O)cc2)CC(=O)O[C@@H](C)C[C@@H](C)[C@H]1O` [PIPESTELIDE B], testing at 10 µM in the assay on KB [1] gave an inhibition of 100%. In the assay on KB [3], this compound came in with an inhibition at 1 µM of 0%.
